Experimental data as given in ChEMBL document CHEMBL4145568, “Antiplasmodial Diterpenoids and a Benzotropolone from Petradoria pumila” (J Nat Prod, 2018).

Tests used:
[1] = test system: Plasmodium falciparum; assay: Antimalarial activity against Plasmodium falciparum Dd2 ring stage parasite assessed as decrease in parasite viability after 72 hrs by SYBR green 1 dye based assay; format: functional, organism-based
In short: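 Ring-stage cultures at 1% hematocrit and 1% parasitemia grown 72 h at 37 °C under 5% CO2, 5% O2, 90% N2 with increasing drug concentrations. Viability read by SYBR Green I DNA quantitation. IC50 from nonlinear regression, mean of three independent determinations each in duplicate, ± SEM.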

[2] = test system: A2780; assay: Cytotoxicity against human A2780 cells assessed as inhibition of cell growth after 2 days by Alamar blue assay; format: functional, cell-based; details: A2780, 48 h
[3] = Plasmodium falciparum, Dd2, 72 h, read-out: IC50

C=C[C@](C)(O)[C@@H]1C[C@@H]2[C@@]3(C)C(=O)CCC(C)(C)[C@@H]3CC[C@@]2(C)O1
IC50 [1, 3]: > 20 µM | IC50 [2]: > 50 µM

C=C[C@](C)(O)[C@@H]1C[C@@H]2[C@@]3(C)[C@@H](O)CCC(C)(C)[C@@H]3CC[C@@]2(C)O1
IC50 [1, 3]: > 20 µM | IC50 [2]: > 50 µM

COc1cc([C@@H]2Oc3c(OC)cc(/C=C/COC(C)=O)cc3[C@H]2COC(C)=O)ccc1O
IC50 [1]: Not Active

C=C[C@@](C)(OC(C)=O)[C@@H]1C[C@@H]2[C@@]3(C)C(=O)CCC(C)(C)[C@@H]3CC[C@@]2(C)O1
IC50 [1]: Not Active | IC50 [2]: > 50 µM

COc1cc([C@@H]2Oc3c(OC)cc(/C=C/COC(=O)CC(C)C)cc3[C@H]2COC(=O)CC(C)C)ccc1O
IC50 [1, 3]: > 20 µM

C=C[C@@](C)(OC(C)=O)[C@@H]1C[C@@H]2[C@@]3(C)[C@@H](O)CCC(C)(C)[C@@H]3CC[C@@]2(C)O1
IC50 [1, 3]: 7.3 µM | IC50 [2]: > 50 µM

COc1cc2c(C)cccc2ccc1=O
IC50 [1, 3]: > 20 µM | IC50 [2]: > 50 µM

C[C@@H]1CC[C@H]2[C@@H](C)C(=O)O[C@@H]3O[C@@]4(C)CC[C@@H]1[C@]32OO4 [ARTEMISININ]
IC50 [1, 3]: 0.0085 µM
